Measurements of several laboratories.
Compare with care: the assays were run in different laboratories.
Target: MAP/microtubule affinity-regulating kinase 3 (MARK3, Homo sapiens, UniProt P27448)

SMILES | effect on | action | technique | tested at | quantity | result
Cn1cncc1[C@](O)(COc1ccc(C#N)cc1-c1ccc(OC(F)(F)F)cc1)c1ccc(C#N)cc1 | cell-free assay |  | competition with immobilised ligand | 1 µM | remaining binding | 100%
CC(C)(C)c1cc(C=C(C#N)C#N)cc(Br)c1O | enzyme activity | inhibitor |  | 0.5 µM | remaining activity | 105%
Cn1cc(-c2cc(F)cc(N3CCn4c(cc5c4CCCC5)C3=O)c2CO)cc(Nc2ccc(N3CCN(C4COC4)CC3)cn2)c1=O | enzyme activity | inhibitor |  | 0.1 µM | inhibition | 6%
COc1ncccc1-c1cnn2ccc(N3CCN(C(=O)OC(C)C)CC3)nc12 | binding |  | competition with immobilised ligand | 1 µM | remaining binding | 96%
COc1cc(Nc2ncc(F)c(Nc3ccc4c(n3)NC(=O)C(C)(C)O4)n2)cc(OC)c1OC | binding |  | competition with immobilised ligand | 10 µM | inhibition | 63%
O=c1[nH]c2ccccc2n1C1CCN(Cc2ccc(-c3[nH]c4cc5ncnc5cc4nc3-c3ccccc3)cc2)CC1 | cell-free assay |  |  | 0.5 µM | remaining signal | 103%
Cc1nn(C)cc1-c1nc2c(N3CCN(Cc4ccc(Cl)cc4)CC3)c(Cl)cnc2[nH]1 | binding |  | competition with immobilised ligand | 1 µM | remaining binding | 45%
Nc1ncc(-c2nc(N3CCOCC3)nc(N3CCOCC3)n2)c(C(F)F)n1 | binding |  | competition with immobilised ligand | 10 µM | remaining binding | 100%
